The source of these data is ChEMBL document CHEMBL4184306 (Bioorg Med Chem Lett, 2018).

The nature of data set [1]: Growth inhibition of SV-40 immortalized human ovarian epithelial cells after 72 hrs by SRB assay.
Data set [2] has as its system Plasmodium falciparum. The experiment in a line: Antiplasmodial activity against Plasmodium falciparum Dd2 by SYBR Green I fluorescence assay. Format: functional, organism-based.
The next data set deals with A2780 (human). The experiment in a line: Selectivity index, ratio of IC50 for SV-40 immortalized human ovarian epithelial cells to IC50 for human A2780 cells.
Data set [3] deals with A2780. The experiment in a line: Growth inhibition of human A2780 cells after 72 hrs by SRB assay. As to conditions: A2780, 72 h. Format: functional, cell-based.
A short description of data set [4]: Growth inhibition of human A2780cis cells after 72 hrs by SRB assay. The class given is functional, cell-based.
The test system of another data set is OVCAR-8. The experiment in a line: Growth inhibition of human OVCAR8 cells after 72 hrs by SRB assay. The class given is functional, cell-based. Particulars: OVCAR-8, 72 h.
A short description of data set [5]: Aqueous solubility of the compound in phosphate buffer at pH 7.4 measured after 24 hrs by HPLC method. The class given is physicochemical. The procedure, abridged:
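Measured in phosphate buffer at pH 7.4 and 37 °C, with the dissolved compound quantified by high-performance liquid chromatography.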

Data set [6] has as its system A2780. The data set is described as follows: Growth inhibition of human A2780 cells after 48 hrs by MTT assay. As to conditions: A2780, 48 h. Format: functional, cell-based.
Data set [7] relates to Plasmodium falciparum. The experiment in a line: Antiplasmodial activity against chloroquine sensitive Plasmodium falciparum FCR-3/Gambia assessed as [3H]hypoxanthine incorporation after 72 hrs. Format: functional, organism-based.
A short description of data set [8]: Growth inhibition of human A2780cis cells after 72 hrs by MTT assay. Format: functional, cell-based.
Data set [9] in a line: Growth inhibition of SV-40 immortalized human ovarian epithelial cells after 48 hrs by MTT assay.
The subject of data set [10] is Plasmodium falciparum. The data set is described as follows: Antiplasmodial activity against chloroquine and artemisinin sensitive Plasmodium falciparum FCR-3/Gambia after 72 hrs. The class given is functional, organism-based.

Converted amounts (≈) assume the structure as drawn.

Regarding `CC1=CC(=O)C=C(C)C1=O`, the IC50 stood at 5.3 µM in data set [1]; 10.4 µM in the data set on Plasmodium falciparum [2]; 3.2 µM in the data set on A2780 [3]; 2.9 µM in data set [4]; 5.2 µM in the data set with OVCAR-8. In the data set with A2780 (human), the selectivity ratio stood at 1.7. The compound further registered a solubility at 24 h in [5] of 5040 µg/mL (≈ 37 mM).

As to `CC(C)(C)C1=CC(=O)C=CC1=O`, the IC50 amounted to 10.3 µM in [1]; 15.6 µM in the data set on Plasmodium falciparum [2]; 5.7 µM in the data set with A2780 [3]; 4.9 µM in [4]; 10 µM in the data set with OVCAR-8. Besides, in the data set on A2780 (human), the selectivity ratio is 1.8.

With `CC1=CC(=O)C(C(C)(C)C)=CC1=O`, the IC50 was 55.8 µM in data set [1]; 19.7 µM in the data set on Plasmodium falciparum [2]; 7.5 µM in the data set on A2780 [3]; 7.9 µM in data set [4]; 13.5 µM in the data set on OVCAR-8. The selectivity ratio with A2780 (human) stood at 7.5.

As for `CC1=C(N)C(=O)C(C(C)C)=CC1=O`, the half-maximal inhibitory concentration (IC50) in [1] amounted to 139 µM; in the data set with Plasmodium falciparum [2], 19.3 µM; in the data set with A2780 [3], 19.9 µM; in data set [4], 19.3 µM; in the data set on OVCAR-8, 35.1 µM. Besides, in the data set with A2780 (human), the selectivity ratio stood at 7.1.

For the compound `CC(C)(C)C1=CC(=O)C=C(C(C)(C)C)C1=O`, the IC50 turned out to be 51.5 µM in [1]; 29.5 µM in the data set with Plasmodium falciparum [2]; 24.6 µM in the data set with A2780 [3]; 31.1 µM in [4]; 37.4 µM with OVCAR-8.

For `CC(C)(C)C1=CC(=O)C(C(C)(C)C)=CC1=O`, the 50% inhibitory concentration (IC50) was determined as 117 µM in data set [1]; 4.2 µM with Plasmodium falciparum [2]; 34 µM in the data set on A2780 [3]; 42.5 µM in data set [4]; 51.2 µM in the data set with OVCAR-8.

Turning to `CC1=CC(=O)C(Nc2ccc(F)cc2)=CC1=O`, the half-inhibitory concentration (IC50) in data set [1] was determined as 20.2 µM; in the data set on Plasmodium falciparum [2], 100 µM; with A2780 [3], 15 µM; in [4] it was 21.8 µM; with OVCAR-8, 32 µM. Moreover, the selectivity ratio in the data set on A2780 (human) was found to be 1.3.

Turning to `CC1=CC(=O)C(N(C)C)=CC1=O`, the IC50 worked out at 7.9 µM in data set [1]; 9.9 µM with Plasmodium falciparum [2]; 6.2 µM with A2780 [3]; 4.7 µM in data set [4]; 5.6 µM with OVCAR-8. The selectivity ratio in the data set on A2780 (human) turned out to be 1.7. The compound also had a solubility at 24 h in data set [5] of 8320 µg/mL (≈ 50.4 mM).

With `Cc1cc(O)c(C(C)C)cc1O`, the IC50 was found to be 14 µM in data set [1]; 15.9 µM in the data set on Plasmodium falciparum [2]; 3.1 µM with A2780 [3]; 9.8 µM in [4]; 8.9 µM with OVCAR-8. For the same compound, the selectivity ratio with A2780 (human) was 4.5.

For the compound `Cc1cc(O)cc(C)c1O`, the IC50 in data set [1] is 7.8 µM; with Plasmodium falciparum [2], 15.4 µM; in the data set with A2780 [3] it was 3.6 µM; in [4], 3.6 µM; with OVCAR-8 it was 8.3 µM. The selectivity ratio with A2780 (human) is 2.1.

For `CC(C)(C)CC(C)(C)C1=CC(=O)C(C(C)(C)CC(C)(C)C)=CC1=O`, the IC50 in [1] is greater than 200 µM; with Plasmodium falciparum [2], 116 µM; in the data set with A2780 [3], 44.2 µM; in [4], 51.8 µM; in the data set on OVCAR-8, 56.5 µM. In addition, the selectivity ratio in the data set on A2780 (human) is greater than 4.6.

`CNC1=C(C)C(=O)C=C(C(C)C)C1=O`: the IC50 turned out to be 36.8 µM in [1]; 52.7 µM in the data set with Plasmodium falciparum [2]; 14 µM in the data set with A2780 [3]; 7.3 µM in [4]; 12.9 µM in the data set with OVCAR-8. Further, the selectivity ratio in the data set with A2780 (human) came out at 5.

Turning to `Cc1c(O)c(Br)c(C(C)C)c(O)c1Br`, the half-inhibitory concentration (IC50) in [1] worked out at 11 µM; in the data set on Plasmodium falciparum [2], 25.6 µM; in the data set on A2780 [3] it was 3.4 µM; in [4], 4.8 µM; with OVCAR-8 it was 11.6 µM. Also, in the data set on A2780 (human), the selectivity ratio came to 3.2.

Regarding `CCC(C)(C)C1=CC(=O)C(C(C)(C)CC)=CC1=O`, the IC50 in [1] was greater than 200 µM; in the data set with Plasmodium falciparum [2] it was 78.8 µM; in the data set with A2780 [3] it was 36.1 µM; in [4] it was 48.8 µM; with OVCAR-8 it was 54.2 µM. In the data set with A2780 (human), the selectivity ratio is greater than 5.

Regarding `CC1=C(Cl)C(=O)C(C(C)(C)C)=C(Cl)C1=O`, the IC50 in data set [1] came to 3.1 µM; in the data set with Plasmodium falciparum [2] it was 16.2 µM; in the data set on A2780 [3], 4.5 µM; in data set [4], 4.2 µM; in the data set on OVCAR-8, 6 µM. Further, the selectivity ratio in the data set on A2780 (human) is less than 1.

Turning to `Cc1cc(O)c(C(C)(C)C)cc1O`, the IC50 in data set [1] came out at 85.6 µM; with Plasmodium falciparum [2] it was 17.9 µM; with A2780 [3], 6.4 µM; in data set [4], 11.5 µM; in the data set on OVCAR-8 it was 12.2 µM. Further, the selectivity ratio in the data set on A2780 (human) is 13.4.

As for `CCNC1=C(C)C(=O)C=C(C(C)C)C1=O`, the IC50 in data set [1] came out at 30.3 µM; in the data set on Plasmodium falciparum [2] it was 11.1 µM; in the data set on A2780 [3], 12.6 µM; in [4] it was 9.6 µM; in the data set on OVCAR-8, 16 µM. For the same compound, the selectivity ratio in the data set with A2780 (human) turned out to be 3.1.

As to `CC1=C(N(C)C)C(=O)C=CC1=O`, the IC50 worked out at 28.2 µM in data set [1]; 191 µM in the data set with Plasmodium falciparum [2]; 16.7 µM with A2780 [3]; 20.5 µM in [4]; 35.6 µM in the data set on OVCAR-8. The selectivity ratio in the data set with A2780 (human) was found to be 1.3.

Turning to `CC1=CC(=O)C=CC1=O` [Cresoquinone], the IC50 came to 6 µM in data set [1], 12.1 µM with A2780 [3], 11.8 µM in data set [4] and 13.4 µM with OVCAR-8. Besides, the selectivity ratio in the data set on A2780 (human) is less than 1.

In the case of `CC1=C(Br)C(=O)C(C(C)C)=C(Br)C1=O` [Dibromothymoquinone], the IC50 came to 7.3 µM in data set [1]; 30 µM in the data set with Plasmodium falciparum [2]; 4.9 µM in the data set with A2780 [3]; 5.3 µM in data set [4]; 3.6 µM in the data set with OVCAR-8. Also, in the data set with A2780 (human), the selectivity ratio amounted to 1.5.

With `Cc1cc(O)ccc1O` [METHYLHYDROQUINONE], the IC50 in [1] stood at 6.3 µM; with Plasmodium falciparum [2], 134 µM; with A2780 [3] it was 5.7 µM; in [4], 4.7 µM; in the data set on OVCAR-8 it was 6.2 µM.

Consider `CC(=O)O[C@H]1C(=O)[C@@]2(C)[C@H]([C@H](OC(=O)c3ccccc3)[C@]3(O)C[C@H](OC(=O)[C@H](O)[C@@H](NC(=O)c4ccccc4)c4ccccc4)C(C)=C1C3(C)C)[C@]1(OC(C)=O)CO[C@@H]1C[C@@H]2O` [PACLITAXEL], for which the IC50 with A2780 [6] is 0.05 µM; in the data set on Plasmodium falciparum [7] it was 0.003 to 0.006 µM; with A2780 [3], 0.009 µM; in [8], 0.003 to 0.004 µM; in the data set with OVCAR-8 it was 0.01 µM; in data set [9], 0.03 µM.

As for `CC1=CC(=O)C(C(C)C)=CC1=O` [THYMOQUINONE], the IC50 in [1] was 17.8 µM; with Plasmodium falciparum [2] it was 25 µM; in the data set on A2780 [3], 7.9 µM; in data set [4], 7.8 µM; in the data set with OVCAR-8, 11.6 µM; in the data set on Plasmodium falciparum [10], 1.2 µM. In data set [5], this compound registered a solubility at 24 h of 468 µg/mL (≈ 2.85 mM).
